Inconclusive results are not listed. Activity calls are given as the source filed them.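 How the source made its calls, unless noted: active means cell viability at or below a set limit in both duplicate runs, the limit being the all-compound median minus 4 SD (cut at about 23% in these data, passing the limit was not always enough); inconclusive means no clear call, values can overlap the other calls; inactive means the rest.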
Columns and labels:
[1] = OD615 S. cerevisiae growth inhibition, permissive medium, pilot counter-assay, permissive growth control for S. cerevisiae lifespan shortening project (AID 705;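 active means growth inhibition above 25% in both replicates, a cutoff set 3 SD above the mean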); settings: OD615, 24 h, at 10 µM, active compounds read high
Procedure, shortened: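 System: S. cerevisiae with engineered DeaD lifespan system. Medium: SC raffinose/galactose permissive medium. Doses: single compound dose of 10 µM, 0.25% DMSO final. Schedule: 24 h exposure, 30 °C. Measured by: OD615 turbidity read. Read-out: growth inhibition.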

[2] = Restrictive medium S. cerevisiae growth inhibition, OD615, pilot screen of yeast lifespan reduction project, restrictive growth control (AID 706;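 active means growth inhibition above a set limit, 3 SD over mean compound inhibition, in both replicates, cut at about 43% in these data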;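 further: modified DeaD lifespan yeast strain shifted to restrictive glucose medium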); settings: OD615, 48 h, at 10 µM, active compounds read high
Procedure, shortened: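 Assay system – genetically modified Saccharomyces cerevisiae, DeaD replicative lifespan assay strain · Medium – CSMM-D glucose medium · Doses – 10 µM compound, 0.25% DMSO · Times – 4 h pre-incubation, 48 h exposure at 30 °C · Signal – optical density at 615 nm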

[3] = viability gain of MRP-1-high H69AR cells under doxorubicin, pilot screen, MRP-1 activator project, CellTiter-Glo, duplicate (AID 807;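 active means viability increase at or above a cutoff of the median across tested compounds plus 3 SD, cut at about 8.5% in these data, passing the limit was not always enough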;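 further: compound pretreatment 18-22 h then 72 h combined with doxorubicin; 0% = doxorubicin alone and 100% = vehicle without doxorubicin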); settings: H69AR viability with doxorubicin, CellTiter-Glo luminescence; at 10 µM; active compounds read high
[4] = growth suppression of beta-catenin knockout HCT116, pilot screen, human colon tumor cells (AID 823); settings: CellTiter-Glo, 60 h, at 10 µM, active compounds read low;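 further: 0% = wells killed by 20 µM Hyamine and 100% = untreated DMSO cell wells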
[5] = growth suppression of PTEN-deleted HCT116, pilot screen, cell-based, HCT116 clonal line, CellTiter-Glo (AID 824;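 active means viability at or below 27.92% in each of two runs, the all-compound median minus 4 SD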;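 further: 0% = 20 µM Hyamine control and 100% = vehicle cell control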); settings: 60 h, at 10 µM, active compounds read low
[6] = inhibitors of the yeast RAM network, pilot screen, dse1pr::URA3 reporter, 5-FOA selection (AID 869;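 active means inhibition over a set limit, the all-compound mean plus 3 SD, in both replicate runs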;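 further: 0% = DMSO wells with no growth and 100% = 10 µM 1-NA-PP1 with full growth; RAM network block rescues cells from 5-FOA so hits raise OD615 growth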); settings: S. cerevisiae dse1pr::URA3 5-FOA growth, OD615, 2 d; at 10 µM; active compounds read high; strain carries analog-sensitive mutant Cbk1 kinase
[7] = RAM signaling pathway blockade in yeast – S. cerevisiae, Pdr1DBD-CYC8 efflux-inhibited sensitized strain, primary screen (AID 1298;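 active means RAM network inhibition above 8.4% in each of two replicates, 3 SD over the compound average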;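 further: 0% = DMSO untreated cells without growth and 100% = 10 µM 1-NA-PP1 full growth; higher means more yeast growth rescued from 5-FOA killing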); settings: S. cerevisiae cbk1-as DSE1-URA3 strain, 5-FOA growth OD615, 2 d; at 50 µM; active compounds read high

Cc1ccc(S(=O)(=O)Nc2ccc3nc(N)sc3c2)cc1
inactive: growth inhibition [1] 6.55% | growth inhibition [2] 13.4% | viability increase [3] -4.39% | viability [4] 82.6% | viability [5] 85.5% | inhibition [6] 0.19% | RAM network inhibition [7] 2.92%

O=C(NCc1ccc(F)cc1)c1cnc2n(c1=O)CCS2
inactive: growth inhibition [1] -2.45% | growth inhibition [2] -2.23% | viability increase [3] 2.85% | viability [4] 101% | viability [5] 102% | inhibition [6] 0.54% | RAM network inhibition [7] -0.84%

c1ccc(Oc2nc(Oc3ccccc3)nc(N3CCOCC3)n2)cc1
inactive: growth inhibition [1] -3.76% | growth inhibition [2] -9.93% | viability increase [3] -2.99% | viability [4] 83.7% | viability [5] 74.1% | inhibition [6] 0.355% | RAM network inhibition [7] 8.11%

N#Cc1c(NC(=O)c2cc(C3CC3)on2)sc2c1CCC2
inactive: growth inhibition [1] -1.24% | growth inhibition [2] 5.11% | viability increase [3] -5.36% | viability [4] 38.9% | viability [5] 34.1% | inhibition [6] 3.44% | RAM network inhibition [7] -1.72%

CC1Cc2ccccc2N1C1=NS(=O)(=O)c2ccccc21 (configuration not stated)
inactive: growth inhibition [1] -3.44% | growth inhibition [2] -25.5% | viability increase [3] -1.97% | viability [4] 91.7% | viability [5] 96.5% | inhibition [6] 2.68% | RAM network inhibition [7] 7%

COC(=O)c1ccsc1NC(=O)C1=COCCO1
inactive: growth inhibition [1] -9% | growth inhibition [2] -1.36% | viability increase [3] -0.42% | viability [4] 106% | viability [5] 102% | inhibition [6] 0.91% | RAM network inhibition [7] 2.35%

N#Cc1nc(-c2ccccc2F)oc1NC1CCCCC1
inactive: growth inhibition [1] -18.3% | growth inhibition [2] -17.6% | viability increase [3] -2.53% | viability [4] 87.7% | viability [5] 87.6% | inhibition [6] 0.64% | RAM network inhibition [7] 6%

COc1ccc(C(=S)N(C)C)cc1OC
inactive: growth inhibition [1] 11.9% | growth inhibition [2] 16.9% | viability increase [3] -0.25% | viability [4] 98.8% | viability [5] 98.6% | inhibition [6] 3.66% | RAM network inhibition [7] 1.53%

O=C(c1cccs1)n1cc(C(=S)N2CCOCC2)c2ccccc21
inactive: growth inhibition [1] -4.95% | growth inhibition [2] -0.915% | viability increase [3] -0.89% | viability [4] 94.2% | viability [5] 88.1% | inhibition [6] 1.71% | RAM network inhibition [7] 4.07%

COc1ccccc1CC1(C)NC(=O)N(CC(=O)N2CC(C)OC(C)C2)C1=O (configuration not stated)
inactive: growth inhibition [1] -25.5% | growth inhibition [2] -15% | viability increase [3] -0.71% | viability [4] 95.5% | viability [5] 97.9% | inhibition [6] 1.68% | RAM network inhibition [7] 1.34%

Cc1nc2sc(C(c3cccs3)N3CCN(c4ccccc4)CC3)c(O)n2n1 (configuration not stated)
inactive: growth inhibition [1] 0.19% | growth inhibition [2] 5.34% | viability increase [3] -0.21% | viability [4] 96.5% | viability [5] 94.8% | inhibition [6] 1.19% | RAM network inhibition [7] 2.14%

CCCCC(CC)C(=O)NCCCN1CCN(CCCNC(=O)C(CC)CCCC)CC1 (configuration not stated)
inactive: growth inhibition [1] -6.17% | growth inhibition [2] 2.97% | viability increase [3] -1.81% | viability [4] 87.3% | viability [5] 90.6% | inhibition [6] -0.16% | RAM network inhibition [7] 2.42%

COc1ccc2cc(CCNC(=O)c3c(-c4ccccc4Cl)noc3C)c(=O)[nH]c2c1
inactive: growth inhibition [1] -14.1% | growth inhibition [2] -21.1% | viability increase [3] -3.23% | viability [4] 103% | viability [5] 92.7% | inhibition [6] 1.02% | RAM network inhibition [7] 4.72%

NC(=O)CC1NC(=O)c2ccccc21 (configuration not stated)
inactive: growth inhibition [1] -11.7% | growth inhibition [2] -6.05% | viability increase [3] 0.12% | viability [4] 91.7% | viability [5] 100% | inhibition [6] 1.28% | RAM network inhibition [7] 3.47%

COc1ccc(N2C(=O)CCC(C(=O)NCc3ccccn3)C2c2ccc(OC)c(OC)c2)cc1 (configuration not stated)
inactive: growth inhibition [1] -3.9% | growth inhibition [2] 6.09% | viability increase [3] -1.53% | viability [4] 98.3% | viability [5] 100% | inhibition [6] 1.01% | RAM network inhibition [7] -0.31%

COC(=O)c1ccsc1NC(=O)c1ccc2c(c1)OCCO2
inactive: growth inhibition [1] 2.02% | growth inhibition [2] -2.86% | viability increase [3] -4.78% | viability [4] 81% | viability [5] 68.1% | inhibition [6] 1.8% | RAM network inhibition [7] 2.08%

C=CCn1c(O)c(C2=c3ccccc3=NC2=O)sc1=Nc1ccc(O)cc1
active: viability [4] 2.1% | viability [5] 1.53%
inactive: growth inhibition [1] -4.33% | growth inhibition [2] -12% | viability increase [3] -8.74% | inhibition [6] 1.98% | RAM network inhibition [7] 2.7%

COc1ccccc1C(=O)Nc1nnc(-c2ccc(Cl)cc2)o1
inactive: growth inhibition [1] -2.96% | growth inhibition [2] 1.53% | viability increase [3] -1.3% | viability [4] 103% | viability [5] 98.1% | inhibition [6] 0.395% | RAM network inhibition [7] -0.25%

CN(C)Cc1cc(C(C)(C)C)c(O)c(C(C)(C)C)c1
inactive: growth inhibition [1] -3.78% | growth inhibition [2] -4.33% | viability increase [3] -2.61% | viability [4] 97.2% | viability [5] 101% | inhibition [6] 0.92% | RAM network inhibition [7] 5.72%

O=C(NCCN1CCc2ccccc2C1)Nc1ccc(F)cc1
inactive: growth inhibition [1] -4.88% | growth inhibition [2] -2.83% | viability increase [3] -3.99% | viability [4] 105% | viability [5] 100% | inhibition [6] 2.19% | RAM network inhibition [7] 2.62%

CCOc1ccc(-c2nc(C#N)c(N3CCN(Cc4ccccc4)CC3)o2)cc1
inactive: growth inhibition [1] -4.62% | growth inhibition [2] 8.5% | viability increase [3] -0.05% | viability [4] 78.6% | viability [5] 87.2% | inhibition [6] -0.36% | RAM network inhibition [7] 3.33%

COc1cc(OC)c(Nc2cc(C)nc3nc(C)nn23)cc1Cl
inactive: growth inhibition [1] 4.72% | growth inhibition [2] -1.03% | viability increase [3] -1.47% | viability [4] 106% | viability [5] 104% | inhibition [6] 3.52% | RAM network inhibition [7] -0.72%

CCCCNC(=O)c1ccc2nc(-c3ccco3)c(-c3ccco3)nc2c1
inactive: growth inhibition [1] -4.73% | growth inhibition [2] -6.49% | viability increase [3] -1.69% | viability [4] 104% | viability [5] 97.5% | inhibition [6] 1.85% | RAM network inhibition [7] 1.63%

CCOc1ccccc1CNS(=O)(=O)c1ccc2c(c1)oc(=O)n2C
inactive: growth inhibition [1] -8.67% | growth inhibition [2] -0.955% | viability increase [3] -1.75% | viability [4] 102% | viability [5] 94% | inhibition [6] -0.575% | RAM network inhibition [7] 1.03%

Cc1ccc(CC2CC(=O)N(c3cc(C)on3)C2=O)cc1 (configuration not stated)
inactive: growth inhibition [1] -17.8% | growth inhibition [2] -19.9% | viability increase [3] 0.79% | viability [4] 100% | viability [5] 94% | inhibition [6] 1.73% | RAM network inhibition [7] -0.79%

CC1(C)Cc2ccccc2-c2nc(NCCO)n(-c3ccccc3)c(=O)c21
inactive: growth inhibition [1] -7.5% | growth inhibition [2] -15.2% | viability increase [3] -2.92% | viability [4] 84.8% | viability [5] 83% | inhibition [6] -0.14% | RAM network inhibition [7] 3.93%

O=C(C(c1ccccc1)c1ccccc1)N1CCOCC1
inactive: growth inhibition [1] -6.96% | growth inhibition [2] 1.92% | viability increase [3] -1.34% | viability [4] 100% | viability [5] 95.9% | inhibition [6] 0.87% | RAM network inhibition [7] 0.31%

O=C(c1ccc2snnc2c1)N1CCCC1
inactive: growth inhibition [1] -11.3% | growth inhibition [2] -4.86% | viability increase [3] -0.66% | viability [4] 99.7% | viability [5] 94.2% | inhibition [6] 1.14% | RAM network inhibition [7] 4.99%

COc1ccccc1C1C(C(N)=O)=C(C)Nc2nc(-c3ccccc3Cl)nn21 (configuration not stated)
inactive: growth inhibition [1] -4.68% | growth inhibition [2] -4.21% | viability increase [3] -2.13% | viability [4] 92.9% | viability [5] 95.8% | inhibition [6] 0.48% | RAM network inhibition [7] -2.19%

NC(=O)C1CCN(C(=O)CN(c2cccc(C(F)(F)F)c2)S(=O)(=O)c2ccccc2)CC1
inactive: growth inhibition [1] -10.2% | growth inhibition [2] -14.5% | viability increase [3] -1.48% | viability [4] 99.7% | viability [5] 94.7% | inhibition [6] 2.27% | RAM network inhibition [7] 4.31%

O=C(C1CCN(S(=O)(=O)c2cccc3cccnc23)CC1)N1CCN(Cc2ccccc2)CC1
inactive: growth inhibition [1] 8.83% | growth inhibition [2] 5.8% | viability increase [3] 0.23% | viability [4] 105% | viability [5] 99.5% | inhibition [6] -0.39% | RAM network inhibition [7] 1.71%

COCCN1Cc2cccc(C(=O)NCc3ccccn3)c2C1=O
inactive: growth inhibition [1] -2.71% | growth inhibition [2] -0.385% | viability increase [3] -0.59% | viability [4] 103% | viability [5] 110% | inhibition [6] 0% | RAM network inhibition [7] 1.61%

COc1ccc(S(=O)(=O)N2CCN(CCO)CC2)cc1-c1nnc2c3ccccc3c(C)nn12
inactive: growth inhibition [1] -4.39% | growth inhibition [2] -6.93% | viability increase [3] -0.85% | viability [4] 101% | viability [5] 101% | inhibition [6] 1.31% | RAM network inhibition [7] 0.95%

O=C(c1cc(-c2ccccc2)nc2ccccc12)N1CCOCC1
inactive: growth inhibition [1] -4.54% | growth inhibition [2] -9.07% | viability increase [3] -3.82% | viability [4] 102% | viability [5] 90.8% | inhibition [6] -0.135% | RAM network inhibition [7] 1.87%

O=C(CN1CCN(C2CCCCC2)CC1)c1ccc2cc[nH]c2c1
inactive: growth inhibition [1] 5.4% | growth inhibition [2] 2.7% | viability increase [3] -3.56% | viability [4] 94% | viability [5] 85.7% | inhibition [6] 1.9% | RAM network inhibition [7] -1.26%

Cn1c(NC(=O)c2ccc(C(C)(C)C)cc2)cc(=O)n(C)c1=O
inactive: growth inhibition [1] -2.62% | growth inhibition [2] -6.46% | viability increase [3] -2.04% | viability [4] 91.1% | viability [5] 96.5% | inhibition [6] 1.97% | RAM network inhibition [7] 1.63%

Source: PubChem BioAssay
